# In PubChem BioAssay:
# Activity calls are given as the source filed them.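 Rule for the calls, unless noted: active = current rise at least 3 SD above the untreated control mean in each of two repeat wells; inactive = the rest.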
# Experiments:
# [1] = nonspecific flux increase, KCNQ1-free cells – parental CHO cells, counter-screen for KCNQ1 potentiator project (AID 493006;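 active = duplicate-averaged activation above buffer control mean plus 5 SD of those controls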;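 for activation: fluorescence ratio of max minus min over baseline after K+ and Tl+ depolarization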); details: parental CHO-K1 cells, FluxOR thallium flux, at 10 µM; stronger effect = higher value
# Method in brief: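 Material: parental CHO-K1 cells, FluxOR dye-loaded; Also added: Potassium/thallium depolarization pulse; Schedule: overnight 37 °C plating, 90 min dye, 20 min dark compound; Signal: kinetic FluxOR fluorescence, 10 s baseline, 110 s after stimulus.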
# [2] = biological target: Potassium voltage-gated channel subfamily KQT member 1 (Homo sapiens) (UniProt P51787); experiment: enhancement of KCNQ1 channel thallium flux – FluxOR thallium flux, CHO cells, duplicates, confirmation (AID 493007;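 active = potentiation averaged over duplicate wells exceeding buffer-only control mean by more than 3 SD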;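 for outcome: cells depolarized by a potassium plus thallium sulfate stimulus after compound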); details: KCNQ1 cell line, FluxOR thallium flux fluorescence, at 10 µM; stronger effect = higher value, % of reference activator effect, buffer zero
# Method in brief: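 System: KCNQ1-expressing CHO cell line; technique: kinetic thallium influx fluorescence with FluxOR dye, 10 s baseline, 110 s post-stimulus; timing: dye 90 min then compound 20 min, both at room temperature; controls: buffer-only wells as 0% and R-L3 activator as 100%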
# [3] = biological target: Potassium voltage-gated channel subfamily KQT member 2 (Rattus norvegicus) (UniProt O88943); experiment: KCNQ2 thallium flux enhancement – KCNQ2-CHO-K1 cells, selectivity assay for KCNQ1 potentiator project (AID 493009;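 active = mean duplicate potentiation above the buffer control mean plus 5 SD of buffer wells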;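 note: assay conditions were tuned for KCNQ1 rather than KCNQ2 modulators; signal is max minus min fluorescence divided by baseline after thallium stimulus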); details: FluxOR thallium flux fluorescence, at 10 µM; stronger effect = higher value, scaled: buffer 0, activator control 100
# [4] = biological target: Potassium voltage-gated channel subfamily KQT member 1 (Homo sapiens) (UniProt P51787); experiment: KCNQ1 activators by electrophysiology – IonWorks patch clamp, KCNQ1-CHO cells, orthogonal assay for KCNQ1 potentiator project, confirmation (AID 493184); details: automated patch clamp current, at 10 µM; stronger effect = higher value
# Method in brief: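 Test system: KCNQ1-expressing CHO cells. Medium: pH 7.4 external bath. Probe or stimulus: voltage step from -90 mV holding to +40 mV, 2,000 ms. Compound: 10 µM final, single point. Detection: automated perforated-patch electrophysiology. Read-out: percent current increase versus pre-compound level. Repeats: two replicates.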
# Sequence of Potassium voltage-gated channel subfamily KQT member 1 (Homo sapiens) (P51787 whole entry, looked up): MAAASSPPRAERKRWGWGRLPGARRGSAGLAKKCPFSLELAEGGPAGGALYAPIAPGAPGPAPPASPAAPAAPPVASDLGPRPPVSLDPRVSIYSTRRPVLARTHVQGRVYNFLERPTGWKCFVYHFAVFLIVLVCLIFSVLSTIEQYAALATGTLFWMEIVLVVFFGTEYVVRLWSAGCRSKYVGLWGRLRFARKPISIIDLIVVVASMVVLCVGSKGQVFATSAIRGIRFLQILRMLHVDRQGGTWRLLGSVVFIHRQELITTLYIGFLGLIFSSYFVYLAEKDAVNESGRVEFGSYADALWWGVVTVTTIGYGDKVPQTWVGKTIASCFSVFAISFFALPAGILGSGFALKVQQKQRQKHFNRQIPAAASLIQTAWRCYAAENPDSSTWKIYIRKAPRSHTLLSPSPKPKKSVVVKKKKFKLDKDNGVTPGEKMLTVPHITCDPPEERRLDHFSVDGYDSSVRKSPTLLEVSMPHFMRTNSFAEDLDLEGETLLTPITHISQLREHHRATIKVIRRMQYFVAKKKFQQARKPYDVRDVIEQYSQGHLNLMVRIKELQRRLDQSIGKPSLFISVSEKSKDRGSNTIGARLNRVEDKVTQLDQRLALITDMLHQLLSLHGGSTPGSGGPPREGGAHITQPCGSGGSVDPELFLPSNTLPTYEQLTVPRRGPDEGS
# Sequence of Potassium voltage-gated channel subfamily KQT member 2 (Rattus norvegicus) (O88943 whole entry, looked up): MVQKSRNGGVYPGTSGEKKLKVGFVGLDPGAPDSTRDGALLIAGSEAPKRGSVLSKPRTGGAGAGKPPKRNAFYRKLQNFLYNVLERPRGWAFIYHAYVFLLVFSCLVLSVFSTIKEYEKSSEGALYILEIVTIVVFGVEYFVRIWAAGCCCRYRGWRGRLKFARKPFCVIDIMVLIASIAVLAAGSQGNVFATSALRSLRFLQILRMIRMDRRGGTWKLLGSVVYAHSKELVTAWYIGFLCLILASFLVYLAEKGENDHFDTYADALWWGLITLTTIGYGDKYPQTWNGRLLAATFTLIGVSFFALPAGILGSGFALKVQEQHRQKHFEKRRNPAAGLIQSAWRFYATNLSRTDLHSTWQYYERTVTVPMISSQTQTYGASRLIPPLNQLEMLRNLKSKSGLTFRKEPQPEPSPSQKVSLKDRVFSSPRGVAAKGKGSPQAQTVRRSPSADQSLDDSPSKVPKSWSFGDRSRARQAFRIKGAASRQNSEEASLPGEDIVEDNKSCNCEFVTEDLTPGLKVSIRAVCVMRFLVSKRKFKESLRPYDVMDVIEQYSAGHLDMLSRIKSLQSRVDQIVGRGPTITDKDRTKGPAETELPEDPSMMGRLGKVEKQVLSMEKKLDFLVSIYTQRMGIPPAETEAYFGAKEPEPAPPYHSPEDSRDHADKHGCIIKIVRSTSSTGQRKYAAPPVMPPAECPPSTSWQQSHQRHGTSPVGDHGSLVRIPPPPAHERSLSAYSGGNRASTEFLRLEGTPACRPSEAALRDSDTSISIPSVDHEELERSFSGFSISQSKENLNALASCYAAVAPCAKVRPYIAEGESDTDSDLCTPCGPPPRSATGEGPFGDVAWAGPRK
SMILES,activation [1],potentiation [2],potentiation [3],outcome [4],outcome [1],outcome [2],outcome [3]
COc1ccc(OC)c(NC(=O)C(=O)NNC(=O)C23CC4CC(CC(C4)C2)C3)c1,404% (active),244% (active),463% (active),inactive,–,–,–
S=c1[nH]c(-c2ccc(Cl)cc2)cs1,634% (active),206% (active),525% (active),inactive,–,–,–
CCOC(=O)c1ccc(N2C(=O)c3n[nH]c(C)c3C2c2ccccn2)cc1 (stereo not given),–,–,–,inactive,inactive,inactive,inactive
C=CCn1c(=S)[nH]c2ccc(Br)cc2c1=O,208% (active),51% (active),200% (active),inactive,–,–,–
Cc1cc(Br)ccc1OCC(=O)NNC(=O)c1cnccn1,–,–,–,inactive,inactive,inactive,inactive
O=C(NC(=S)Nc1nc2ccccc2s1)c1cccs1,400% (active),180% (active),389% (active),inactive,–,–,–
Cc1nc(NCc2cccnc2)c2c3c(sc2n1)CC(C)CC3 (stereo not given),299% (active),118% (active),352% (active),inactive,–,–,–
O=C(NC(=S)N1CCN(c2ccc(Cl)cc2[N+](=O)[O-])CC1)c1cccs1,188% (active),61% (active),244% (active),inactive,–,–,–
CSC(=S)N/N=C/c1ccc(Br)cc1,172% (active),38% (active),179% (active),inactive,–,–,–
COc1cc(C2NC(=O)NC(O)(C(F)(F)F)C2C(C)=O)cc(OC)c1OC (stereo not given),–,–,–,inactive,inactive,inactive,inactive
COC(=O)c1cccnc1NC(=S)NC1CCCCC1,208% (active),36.5% (active),233% (active),inactive,–,–,–
Cc1nn(-c2ccccc2)c(Cl)c1/C=C1\SC(=S)NC1=O,614% (active),295% (active),704% (active),inactive,–,–,–
O=C(Nc1nnc(-c2ccc3c(c2)CCCC3)o1)c1ccccc1,266% (active),130% (active),400% (active),inactive,–,–,–
Oc1c(Br)cc(Br)cc1C=Nc1cccnc1,146% (active),48% (active),–,inactive,–,–,inactive
Fc1ccc(SCCc2ccncc2)cc1,–,–,–,inactive,inactive,inactive,inactive
Cc1cc(/C=N\NC(=O)CC(=O)NC2CCCCC2)c(C)n1-c1cccc(Cl)c1Cl,–,–,153% (active),inactive,inactive,inactive,–
CC(C)(C)CC(C)(C)NC(=S)NC1CCN(Cc2ccccc2)CC1,–,–,–,inactive,inactive,inactive,inactive
Cc1cc(C(=O)OCC(=O)NCc2ccco2)c(C)n1-c1ccc(F)cc1,283% (active),116% (active),323% (active),inactive,–,–,–
COc1cc(S(=O)(=O)Nc2cccnc2)ccc1Cl,200% (active),64% (active),212% (active),inactive,–,–,–
CCN(c1ccc(NS(=O)(=O)c2cc(Cl)ccc2Cl)cc1)C(C)C,–,–,–,inactive,inactive,inactive,inactive
O=C(NC(=S)Nc1ccccc1N1CCCCC1)c1ccc(F)cc1Cl,–,49.5% (active),–,inactive,inactive,–,inactive
CCOC(=O)c1cc(CC)sc1NC(=O)CC1Sc2ccc(C(F)(F)F)cc2NC1=O (stereo not given),–,–,–,inactive,inactive,inactive,inactive
COc1ccc(CCN2CC(C(=O)Nc3ccc4c(c3)OCO4)CC2=O)cc1OC (stereo not given),156% (active),21% (active),158% (active),inactive,–,–,–
O=C(COC(=O)c1ccccc1)Nc1ccccc1N1CCOCC1,–,–,–,inactive,inactive,inactive,inactive
COc1ccc(C(=O)c2ccc(OC)c(N)c2)cc1N,162% (active),38.5% (active),178% (active),inactive,–,–,–
CCCC(=O)Nc1ccc(S(=O)(=O)N2CCC(c3nc4ccccc4[nH]3)CC2)cc1,–,–,–,inactive,inactive,inactive,inactive
CCCC(=O)n1nc(-c2ccccc2)nc1N,–,–,–,inactive,inactive,inactive,inactive
Cc1sc2nc(C(C)C)nc(SCC(=O)N3c4ccccc4CC3C)c2c1C (stereo not given),164% (active),47.5% (active),177% (active),inactive,–,–,–
Cc1ccc(OCC(=O)NNC(=O)C(=O)NC(C)(C)C)cc1,170% (active),43% (active),176% (active),inactive,–,–,–
CCCCCc1ccc(C(=O)CCCC)c(=S)[nH]1,277% (active),154% (active),300% (active),inactive,–,–,–
